Measurements as given in ChEMBL document CHEMBL4354819, “Discovery of Novel Small Molecule Dual Inhibitors Targeting Toll-Like Receptors 7 and 8” (J Med Chem, 2019).
Calls of active or inactive are those of the source. The calls are words filed in the database; no cut-off is given here.

Columns and labels:
[1] = target: T1, Toll-like receptor 8 (Homo sapiens) (UniProt Q9NR97); assay: Inhibition of human TLR8 expressed in HEK293 cells assessed as reduction in R848-induced NFkappaB production incubated for 16 hrs by quanti-blue SEAP assay; assay type: cell-based
T1 sequence (whole entry): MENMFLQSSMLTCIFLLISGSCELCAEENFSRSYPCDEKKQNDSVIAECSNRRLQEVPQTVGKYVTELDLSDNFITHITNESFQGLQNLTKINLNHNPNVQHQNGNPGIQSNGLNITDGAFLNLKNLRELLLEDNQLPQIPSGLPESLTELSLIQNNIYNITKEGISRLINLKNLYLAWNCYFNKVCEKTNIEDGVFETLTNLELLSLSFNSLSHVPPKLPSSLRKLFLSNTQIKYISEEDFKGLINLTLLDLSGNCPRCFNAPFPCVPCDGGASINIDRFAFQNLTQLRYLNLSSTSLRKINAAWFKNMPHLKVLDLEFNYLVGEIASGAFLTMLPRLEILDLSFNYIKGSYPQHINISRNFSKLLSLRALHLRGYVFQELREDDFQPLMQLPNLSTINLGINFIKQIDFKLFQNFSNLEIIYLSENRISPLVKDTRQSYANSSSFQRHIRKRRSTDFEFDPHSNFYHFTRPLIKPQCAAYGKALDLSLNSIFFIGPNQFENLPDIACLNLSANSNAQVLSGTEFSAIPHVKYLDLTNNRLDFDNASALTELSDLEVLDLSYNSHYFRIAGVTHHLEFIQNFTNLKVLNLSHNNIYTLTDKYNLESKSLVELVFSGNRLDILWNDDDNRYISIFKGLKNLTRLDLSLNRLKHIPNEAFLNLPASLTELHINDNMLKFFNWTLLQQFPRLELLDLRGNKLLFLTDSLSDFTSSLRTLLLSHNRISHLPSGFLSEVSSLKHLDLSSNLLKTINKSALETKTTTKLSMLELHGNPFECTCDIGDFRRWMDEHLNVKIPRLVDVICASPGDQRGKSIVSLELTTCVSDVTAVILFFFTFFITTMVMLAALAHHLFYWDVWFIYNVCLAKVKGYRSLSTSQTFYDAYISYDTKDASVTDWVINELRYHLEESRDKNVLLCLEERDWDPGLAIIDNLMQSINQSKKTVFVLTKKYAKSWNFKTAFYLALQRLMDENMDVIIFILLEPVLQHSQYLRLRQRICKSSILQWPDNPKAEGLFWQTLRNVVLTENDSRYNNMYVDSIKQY
How it was run: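 HEK 293-Blue cells stably expressing hTLR7 or hTLR8 with an inducible SEAP reporter were incubated 16 h with compound under 1 µg/mL R848 stimulation. SEAP was read at 620 nm. Data were normalized to the R848 control, and IC50 was taken from concentration-response curves. […] Mean ± s.d., n = 3 independent experiments.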

[2] = target: Toll-like receptor 4 (Homo sapiens) (UniProt O00206); assay: Inhibition of human TLR4 expressed in HEK293 cells assessed as reduction in LPS-induced NFkappaB production at 1.5 to 5 uM incubated for 16 hrs by quanti-blue SEAP assay; assay type: cell-based
Chain of Toll-like receptor 4 (Homo sapiens) (O00206 whole entry): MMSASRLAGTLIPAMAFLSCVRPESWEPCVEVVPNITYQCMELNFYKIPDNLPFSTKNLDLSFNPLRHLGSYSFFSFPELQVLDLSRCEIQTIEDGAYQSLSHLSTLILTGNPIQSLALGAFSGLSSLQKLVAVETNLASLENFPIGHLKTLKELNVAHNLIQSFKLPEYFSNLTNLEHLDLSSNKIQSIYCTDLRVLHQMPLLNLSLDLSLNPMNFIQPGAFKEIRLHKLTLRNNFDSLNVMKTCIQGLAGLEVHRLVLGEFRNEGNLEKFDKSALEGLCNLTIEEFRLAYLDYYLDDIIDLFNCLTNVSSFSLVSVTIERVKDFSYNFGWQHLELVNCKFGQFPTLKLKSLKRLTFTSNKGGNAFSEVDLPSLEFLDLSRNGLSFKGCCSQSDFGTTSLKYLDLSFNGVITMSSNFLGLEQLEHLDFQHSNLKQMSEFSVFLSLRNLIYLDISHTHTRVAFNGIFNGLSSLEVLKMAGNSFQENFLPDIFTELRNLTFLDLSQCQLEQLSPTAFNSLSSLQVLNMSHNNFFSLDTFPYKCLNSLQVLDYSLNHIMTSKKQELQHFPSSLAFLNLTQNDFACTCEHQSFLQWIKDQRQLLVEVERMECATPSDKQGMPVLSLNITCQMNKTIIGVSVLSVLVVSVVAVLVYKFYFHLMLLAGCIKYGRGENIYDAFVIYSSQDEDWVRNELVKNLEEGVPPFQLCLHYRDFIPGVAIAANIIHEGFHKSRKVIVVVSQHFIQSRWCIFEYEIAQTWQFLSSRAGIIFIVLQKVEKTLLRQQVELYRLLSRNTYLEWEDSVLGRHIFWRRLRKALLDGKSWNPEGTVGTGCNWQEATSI
How it was run: (§1)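 Selectivity panel in stably transfected HEK 293-Blue cells, each overexpressing one human TLR with an inducible SEAP reporter. Agonists: Pam3CSK4 (TLR1/2), Pam2CSK4 (TLR2/6), poly(I:C) (TLR3), LPS (TLR4), R848 (TLR7/8), ODN 2006 (TLR9). Cells were exposed to compound for 16 h. Activity = (raw − untreated)/(ligand + solvent − untreated), with ligand + solvent set as 100%.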

[3] = target: Toll-like receptor 3 (Homo sapiens) (UniProt O15455); assay: Inhibition of human TLR3 expressed in HEK293 cells assessed as reduction in poly(I:C)-induced NFkappaB production at 1.5 to 5 uM incubated for 16 hrs by quanti-blue SEAP assay; assay type: cell-based; how it was run: as §1
Chain of Toll-like receptor 3 (Homo sapiens) (O15455 whole entry): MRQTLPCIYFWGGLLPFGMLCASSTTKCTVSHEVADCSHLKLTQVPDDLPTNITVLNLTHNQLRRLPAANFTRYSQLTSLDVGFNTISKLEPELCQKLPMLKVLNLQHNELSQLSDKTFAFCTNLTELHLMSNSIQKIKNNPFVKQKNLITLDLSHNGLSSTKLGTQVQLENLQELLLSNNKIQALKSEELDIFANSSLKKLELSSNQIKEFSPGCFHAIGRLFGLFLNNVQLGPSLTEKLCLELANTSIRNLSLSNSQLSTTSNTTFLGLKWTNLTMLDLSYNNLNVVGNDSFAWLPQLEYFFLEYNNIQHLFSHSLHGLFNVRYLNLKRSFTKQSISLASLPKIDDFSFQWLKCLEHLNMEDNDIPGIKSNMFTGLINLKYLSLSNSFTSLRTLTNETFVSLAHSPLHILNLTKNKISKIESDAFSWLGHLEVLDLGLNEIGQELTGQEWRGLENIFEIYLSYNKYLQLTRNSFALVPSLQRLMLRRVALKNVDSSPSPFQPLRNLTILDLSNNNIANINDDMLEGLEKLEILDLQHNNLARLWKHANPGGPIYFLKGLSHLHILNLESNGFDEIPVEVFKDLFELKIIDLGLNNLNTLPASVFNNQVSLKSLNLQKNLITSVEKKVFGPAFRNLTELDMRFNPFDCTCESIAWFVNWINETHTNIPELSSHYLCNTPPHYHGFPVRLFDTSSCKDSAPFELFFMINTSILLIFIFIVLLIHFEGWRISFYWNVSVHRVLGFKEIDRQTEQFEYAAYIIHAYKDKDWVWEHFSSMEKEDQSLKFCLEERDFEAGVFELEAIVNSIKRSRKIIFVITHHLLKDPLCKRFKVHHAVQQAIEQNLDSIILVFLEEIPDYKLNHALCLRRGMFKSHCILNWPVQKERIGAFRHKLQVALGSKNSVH

[4] = target: T2, Toll-like receptor 9 (Homo sapiens) (UniProt Q9NR96); assay: Inhibition of human TLR9 expressed in HEK293 cells assessed as reduction in ODN-2006-induced NFkappaB production at 3 to 5 uM incubated for 16 hrs by quanti-blue SEAP assay; assay type: cell-based; how it was run: as §1
T2 sequence (whole entry): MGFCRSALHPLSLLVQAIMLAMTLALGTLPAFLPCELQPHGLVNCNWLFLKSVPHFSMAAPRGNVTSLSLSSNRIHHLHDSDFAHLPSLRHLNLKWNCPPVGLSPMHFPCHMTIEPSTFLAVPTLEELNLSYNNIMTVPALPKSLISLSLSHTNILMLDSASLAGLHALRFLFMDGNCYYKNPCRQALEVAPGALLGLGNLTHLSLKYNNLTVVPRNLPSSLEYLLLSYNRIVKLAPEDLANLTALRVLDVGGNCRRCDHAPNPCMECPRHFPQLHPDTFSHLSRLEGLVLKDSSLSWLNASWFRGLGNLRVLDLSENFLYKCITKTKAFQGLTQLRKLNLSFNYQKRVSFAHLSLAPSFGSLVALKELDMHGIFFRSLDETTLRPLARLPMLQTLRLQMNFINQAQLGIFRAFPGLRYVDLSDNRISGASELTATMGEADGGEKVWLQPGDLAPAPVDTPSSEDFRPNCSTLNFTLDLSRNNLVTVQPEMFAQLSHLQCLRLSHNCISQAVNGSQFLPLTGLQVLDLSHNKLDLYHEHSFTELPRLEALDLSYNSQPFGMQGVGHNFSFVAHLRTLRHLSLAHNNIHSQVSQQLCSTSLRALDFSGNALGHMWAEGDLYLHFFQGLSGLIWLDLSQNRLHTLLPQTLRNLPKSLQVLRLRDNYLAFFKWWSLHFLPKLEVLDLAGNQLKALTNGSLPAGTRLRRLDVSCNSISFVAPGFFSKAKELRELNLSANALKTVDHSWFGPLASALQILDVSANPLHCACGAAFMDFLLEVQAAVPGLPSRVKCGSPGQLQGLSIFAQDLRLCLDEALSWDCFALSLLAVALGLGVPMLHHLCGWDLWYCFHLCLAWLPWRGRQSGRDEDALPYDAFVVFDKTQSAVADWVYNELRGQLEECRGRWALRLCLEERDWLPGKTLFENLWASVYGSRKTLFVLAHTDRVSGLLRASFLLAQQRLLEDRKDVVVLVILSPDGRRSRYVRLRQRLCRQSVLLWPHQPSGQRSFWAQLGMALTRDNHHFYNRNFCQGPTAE

[5] = target: T2, Toll-like receptor 9 (Homo sapiens); assay: Inhibition of human TLR9 expressed in HEK293 cells assessed as reduction in ODN-2006-induced NFkappaB production at 1.5 uM incubated for 16 hrs by quanti-blue SEAP assay; assay type: cell-based; how it was run: as §1
[6] = target: Toll-like receptor 7 (Mus musculus) (UniProt P58681); assay: Inhibition of endogenous mouse TLR7 in mouse RAW264.7 cells assessed as resiquimod-induced NO production at < 5 uM incubated for 18 to 24 hrs
Chain of Toll-like receptor 7 (Mus musculus) (P58681 whole entry, looked up): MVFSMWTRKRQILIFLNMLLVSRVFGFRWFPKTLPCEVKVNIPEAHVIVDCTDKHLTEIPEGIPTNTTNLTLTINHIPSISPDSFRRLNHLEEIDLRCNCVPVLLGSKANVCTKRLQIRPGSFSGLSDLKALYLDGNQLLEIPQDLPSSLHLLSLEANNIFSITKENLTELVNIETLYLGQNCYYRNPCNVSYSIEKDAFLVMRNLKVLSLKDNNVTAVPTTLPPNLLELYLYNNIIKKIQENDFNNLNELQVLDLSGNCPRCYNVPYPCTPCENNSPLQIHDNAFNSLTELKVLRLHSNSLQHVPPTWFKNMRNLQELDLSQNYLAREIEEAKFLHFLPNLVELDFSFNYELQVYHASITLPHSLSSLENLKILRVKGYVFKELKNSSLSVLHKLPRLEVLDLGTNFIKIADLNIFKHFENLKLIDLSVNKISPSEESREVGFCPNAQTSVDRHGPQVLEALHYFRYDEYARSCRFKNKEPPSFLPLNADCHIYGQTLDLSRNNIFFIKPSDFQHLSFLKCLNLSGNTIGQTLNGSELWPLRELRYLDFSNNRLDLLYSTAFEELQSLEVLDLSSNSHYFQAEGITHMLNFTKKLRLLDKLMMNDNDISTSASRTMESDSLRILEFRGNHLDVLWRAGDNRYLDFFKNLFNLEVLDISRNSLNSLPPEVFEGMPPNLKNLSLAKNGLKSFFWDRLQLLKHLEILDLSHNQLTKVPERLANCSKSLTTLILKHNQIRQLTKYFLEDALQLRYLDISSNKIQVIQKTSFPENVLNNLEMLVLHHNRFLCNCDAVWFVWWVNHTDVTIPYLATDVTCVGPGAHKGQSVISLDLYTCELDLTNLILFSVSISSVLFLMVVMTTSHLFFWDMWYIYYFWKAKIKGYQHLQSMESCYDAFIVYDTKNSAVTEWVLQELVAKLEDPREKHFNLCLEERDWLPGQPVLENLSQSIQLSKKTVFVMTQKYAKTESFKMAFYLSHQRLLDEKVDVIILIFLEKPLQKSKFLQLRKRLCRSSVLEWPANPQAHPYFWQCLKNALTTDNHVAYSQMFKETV

| SMILES | inhibition [1] | inhibition [2] | inhibition [3] | inhibition [4] | inhibition [5] | inhibition [6] |
| --- | --- | --- | --- | --- | --- | --- |
| O=C(Nc1ccc(Oc2cc(C(F)(F)F)cc(C(F)(F)F)c2)cc1)c1c(F)cccc1Cl | Dose-dependent effect | inactive | inactive | Active | inactive | – |
| O=[N+]([O-])c1c(I)cccc1Oc1ccc(-c2nnco2)cc1 | – | – | – | – | – | inactive |
